This is an account of results in article PMC11402745 (Heliyon, 2024).

By IC50 is commonly meant the midpoint of a concentration-inhibition curve.

Where two headings read alike, the source gives them in different places.

Data set [1] concerns Escherichia coli TISTR1984. The data set can be described thus: Agar disc diffusion, E. coli. It is filed as cell-based. The conditions noted are these: E. coli TISTR 1984; extracts 500 mg/mL on disc; 37 °C, 24 h. A digest of the protocol: (§1)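 Bacteria suspended in 0.85 % saline to McFarland 0.5 (1.5 × 10^8 CFU/mL) and swabbed onto Mueller–Hinton agar. Sterile paper discs loaded with 10 μL of 500 mg/mL extract. Chloramphenicol positive control, DMSO negative control. Plates incubated aerobically at 37 °C for 24 h. Inhibition zones measured in mm with calipers; three independent experiments, mean ± SEM.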
On the technique in general: In agar diffusion tests the substance spreads into inoculated agar from a disc or well.

The subject of data set [2] is Staphylococcus aureus TISTR746. The data set can be described thus: Agar disc diffusion, S. aureus. It is filed as cell-based. Conditions: S. aureus TISTR 746; extracts 500 mg/mL on disc; 37 °C, 24 h. An outline of the steps: as §1
Data set [3] is described as follows: DPPH free radical scavenging assay. Conditions: at 1 mg/mL. An outline of the steps:
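Test compound mixed with 150 μM DPPH reagent, shaken immediately, then held 30 min in the dark at room temperature. Absorbance read at 520 nm. Trolox served as standard and positive control. Three independent experiments, mean ± SEM, one-way ANOVA vs diluent control.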
On the technique in general: The DPPH test is a chemical assay of radical scavenging.

The nature of data set [4]: ABTS free radical scavenging assay. The conditions noted are these: at 0.5 mg/mL. An outline of the steps:
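Free-radical scavenging measured by mixing ABTS working solution with test compound, then incubating 10 min in the dark at room temperature. Absorbance read at 734 nm. Trolox served as standard and positive control. Three independent experiments, mean ± SEM, one-way ANOVA vs diluent control.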

In data set [5] the test system is MDA-MB-231 cells. Description: Clonogenic cell survival assay, MDA-MB-231. It is filed as cell-based, human. Conditions: cisplatin 100 μM, 24 h, p < 0.0001 vs control. A digest of the protocol: (§2)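 Cells grown in DMEM/10 % FBS at 37 °C, 5 % CO2, seeded at 2 × 10^5 cells/well and left 24 h. Test compound or cisplatin added for 24 h. Cells trypsinised and reseeded at 1 × 10^3 cells/well without drug for 8–10 days. Fixed in cold methanol 45 min, stained with 0.5 % crystal violet 45 min. Colonies counted by light microscopy as % of untreated control; n = 3, one-way ANOVA.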

Data set [6] concerns MDA-MB-231 cells. Description: MTT cell viability, MDA-MB-231. It is filed as cell-based, human. Conditions: MDA-MB-231, MTT. An outline of the steps: (§3)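 Cells grown in DMEM/10 % FBS at 37 °C, 5 % CO2, seeded at 5 × 10^3 cells/well and left 24 h. Exposed to extracts (0–400 µg/mL) or cisplatin (0–400 µM) for 24, 48 or 72 h. MTT added for 2 h at 37 °C, formazan dissolved in DMSO, OD read at 570 nm. % viability and IC50 derived; three independent experiments, mean ± SEM.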

Data set [7] deals with MCF-7 cells. The data set can be described thus: Clonogenic cell survival assay, MCF-7. It is filed as cell-based, human. Conditions: cisplatin 100 μM, 24 h, p < 0.05 vs control. An outline of the steps:
as §2

The subject of data set [8] is MCF10A cells. Description: MTT cell viability, MCF10A. It is filed as cell-based, human. A digest of the protocol: as §3
Data set [9] relates to MCF-7 cells. Description: MTT cell viability, MCF-7. It is filed as cell-based, human. The conditions noted are these: MCF-7, MTT. A digest of the protocol:
as §3

Data set [10] relates to HEK293T cells. Description: MTT cell viability, HEK293T. It is filed as cell-based, human. An outline of the steps: as §3
In data set [11] the test system is RAW264.7 cells. Description: MTT cell viability, RAW264.7. It is filed as cell-based, mouse. The conditions noted are these: RAW cells, 24 h, compared to untreated cells. An outline of the steps: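 RAW264.7 macrophages grown in DMEM/10 % FBS at 37 °C, 5 % CO2. Exposed 24 h to dexamethasone (0–100 μM) or LPS (0–100 ng/mL). Viability expressed relative to untreated cells.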

Regarding `O=C(N[C@H](CO)[C@H](O)c1ccc([N+](=O)[O-])cc1)C(Cl)Cl` [CHL, Chloramphenicol], the ZOI in data set [1] is reported as 29.75 ± 0.35 mm; in data set [2] it was 29.75 ± 1.77 mm.
Regarding `Cc1c(C)c2c(c(C)c1O)CCC(C)(C(=O)O)O2` (centres unmarked) [Trolox], in [3], the “DPPH radical inhibition rate” value is recorded as 98.02 ± 0.21%. Besides, the “ABTS radical inhibition rate” value in data set [4] is on record as 69.92 ± 3.08%.
For the molecule `N.N.[Cl][Pt][Cl]` [cisplatin], the colony formation entry in [5] and in data set [7] was “significantly decreased” each time. In addition, the IC50 in data set [6] (read-out: IC50 for 24 h, 24 h) stood at 46.7 ± 2.89 µM; in data set [6] (read-out: IC50 for 48 h, 48 h) it was 44.7 ± 2.86 µM; in data set [6] (read-out: IC50 for 72 h, 72 h) it was 33.3 ± 2.64 µM; in [8] (read-out: IC50 for 24 h, 24 h), 74.3 ± 3.24 µM; in data set [8] (read-out: IC50 for 48 h, 48 h), 37.2 ± 2.72 µM; in [8] (read-out: IC50 for 72 h, 72 h), 26.2 ± 1.66 µM. Further, the IC50 came to 73.8 ± 3.24 µM in data set [9] (read-out: IC50 for 24 h, 24 h); 41.5 ± 2.8 µM in data set [9] (read-out: IC50 for 48 h, 48 h); 32.9 ± 2.63 µM in data set [9] (read-out: IC50 for 72 h, 72 h); 62.3 ± 3.1 µM in data set [10] (read-out: IC50 for 24 h, 24 h); 11.6 ± 1.3 µM in [10] (read-out: IC50 for 48 h, 48 h); 3.25 ± 0.88 µM in data set [10] (read-out: IC50 for 72 h, 72 h).
Turning to `C[C@@H]1C[C@H]2[C@@H]3CCC4=CC(=O)C=C[C@]4(C)[C@@]3(F)[C@@H](O)C[C@]2(C)[C@@]1(O)C(=O)CO` [dexamethasone], the cell viability entry in [11] (dexamethasone at 0–12.50 μM) is reported as “unchanged”.
With lipopolysaccharide [LPS], the cell viability result in data set [11] (LPS at 0–12.5 ng/mL) is listed as “unchanged”.
